Laboratory results from ChEMBL document CHEMBL4808182, “Discovery of the Soluble Guanylate Cyclase Activator Runcaciguat (BAY 1101042)” (J Med Chem, 2021).
Activity calls are given as the source filed them. The calls are words filed in the database; no cut-off is given here.

Assays:
[1] = Volume of distribution at steady state in Wistar rat at 0.3 mg/kg, iv measured up to 24 hrs by LC-MS analysis; format: ADME, organism-based; conditions: in vivo, read-out: Vdss
[2] = species on record: Rattus norvegicus; assay: Effect on heart rate in Wistar rat; format: functional
Summary of the method: (§1)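 Rat hearts in Langendorff perfusion were exposed to 10 nM–10 μM. Coronary perfusion pressure, heart rate, LVDP and +dp/dt were recorded.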

[3] = target: T1, Guanylate cyclase soluble subunit alpha-1 (Rattus norvegicus) (UniProt P19686); assay: Activation of recombinant rat sGC alpha1 subunit expressed in CHO cells assessed as induction of [32P-cGMP] formation at 0.01 to 100 uM using alpha-[32P-GTP] as substrate measured after 6 mins in presence of ODQ by luminescence assay; format: cell-based; conditions: filed as activator, dose 0.01-100 µM
T1 sequence (whole entry): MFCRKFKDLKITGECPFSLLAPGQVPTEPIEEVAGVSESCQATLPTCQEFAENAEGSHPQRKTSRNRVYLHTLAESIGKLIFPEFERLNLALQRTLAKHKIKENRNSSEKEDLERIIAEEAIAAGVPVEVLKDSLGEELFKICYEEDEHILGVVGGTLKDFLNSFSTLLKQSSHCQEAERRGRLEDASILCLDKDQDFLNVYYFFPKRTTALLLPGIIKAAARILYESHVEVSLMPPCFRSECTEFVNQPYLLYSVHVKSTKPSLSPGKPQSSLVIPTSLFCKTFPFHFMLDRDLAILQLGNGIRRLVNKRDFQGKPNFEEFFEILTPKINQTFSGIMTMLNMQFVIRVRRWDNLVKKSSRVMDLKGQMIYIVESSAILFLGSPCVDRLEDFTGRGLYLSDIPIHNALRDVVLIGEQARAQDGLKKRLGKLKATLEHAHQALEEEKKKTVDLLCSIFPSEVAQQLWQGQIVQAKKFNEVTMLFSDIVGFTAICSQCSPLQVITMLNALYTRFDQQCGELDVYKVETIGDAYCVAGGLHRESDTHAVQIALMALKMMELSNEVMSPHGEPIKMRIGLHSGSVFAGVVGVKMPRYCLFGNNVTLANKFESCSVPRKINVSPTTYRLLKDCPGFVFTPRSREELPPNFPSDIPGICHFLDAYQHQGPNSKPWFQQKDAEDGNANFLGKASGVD

[4] = target: T1, Guanylate cyclase soluble subunit alpha-1 (Rattus norvegicus); assay: Activation of recombinant rat sGC alpha1 subunit expressed in CHO cells assessed as induction of [32P-cGMP] formation at 0.01 to 100 uM using alpha-[32P-GTP] as substrate measured after 6 mins in presence of NO by luminescence assay; conditions: filed as activator, dose 0.01-100 µM
[5] = tested on: Coronary artery; assay: Vasorelaxant activity in porcine coronary artery assessed as inhibition of U-46619-induced contractions; format: functional, tissue-based; conditions: Sus scrofa
[6] = tested on: Aorta; assay: Vasorelaxant activity in Chinchilla rabbit aortic ring assessed as inhibition of phenylephrine-induced contractions; format: functional, tissue-based; conditions: Oryctolagus cuniculus
[7] = target: T1, Guanylate cyclase soluble subunit alpha-1 (Rattus norvegicus); assay: Activation of recombinant rat sGC alpha1 subunit expressed in CHO cells assessed as induction of [32P-cGMP] formation using alpha-[32P-GTP] as substrate measured after 6 mins by luminescence assay; format: cell-based; conditions: filed as activator
[8] = Half life in Wistar rat at 0.3 mg/kg, iv measured up to 24 hrs by LC-MS analysis; format: ADME, organism-based; conditions: in vivo
[9] = tested on: CHO; assay: Activation of recombinant rat sGC expressed in CHO cells in presence of NO-donor S-nitroso N-acetyL-penicillamine by luminescence assay; format: cell-based; conditions: filed as activator
Summary of the method: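 Rat sGC-overexpressing CHO reporter cells were treated with test compound combined with NO donor SNAP, and the luminescence signal was read.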

[10] = Blood clerance in cynomolgus monkey at 0.1 mg/kg, iv measured up to 24 hrs by LC-MS analysis; format: ADME, organism-based, Macaca fascicularis; conditions: whole blood
[11] = tested on: Rattus norvegicus; assay: Reduction in blood pressure in spontaneous hypertensive Wistar rat at 0.3 to 3 mg/kg, po by radiotelemetry relative to control; format: functional; parameters: scale not given: the % may be the effect or the level left; conditions: dose 0.3-3 mg/kg
[12] = Oral bioavailability in cynomolgus monkey at 0.1 mg/kg measured up to 24 hrs by LC-MS analysis; format: ADME, organism-based, Macaca fascicularis; conditions: in vivo
[13] = tested on: Rattus norvegicus; assay: Increase in heart rate in spontaneous hypertensive Wistar rat at 0.1 to 3 mg/kg, po by radiotelemetry relative to control; format: functional; conditions: dose 0.1-3 mg/kg
Summary of the method: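 Spontaneously hypertensive rats were given single oral doses of 0.1–3.0 mg/kg. Mean arterial pressure and heart rate were monitored for at least 24 h post dose, as % change.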

[14] = tested on: Heart; assay: Reduction in coronary perfusion pressure in heart isolated from Wistar rat; format: functional, tissue-based; conditions: dose 0.01-10 µM; summary of the method: as §1
[15] = Half life in cynomolgus monkey at 0.1 mg/kg, iv measured up to 24 hrs by LC-MS analysis; format: ADME, organism-based, Macaca fascicularis; conditions: in vivo
[16] = tested on: Saphenous artery; assay: Vasorelaxant activity in Chinchilla rabbit saphenous artery assessed as inhibition of phenylephrine-induced contractions; format: functional, tissue-based; conditions: Oryctolagus cuniculus
[17] = species on record: Rattus norvegicus; assay: Effect on contractility in Wistar rat; format: functional; summary of the method: as §1
[18] = Volume of distribution at steady state in cynomolgus monkey at 0.1 mg/kg, iv measured up to 24 hrs by LC-MS analysis; format: ADME, organism-based, Macaca fascicularis; conditions: in vivo, read-out: Vdss
[19] = Oral bioavailability in Beagle dog at 0.1 mg/kg measured up to 24 hrs by LC-MS analysis; format: ADME, organism-based, Canis lupus familiaris; conditions: in vivo

C[C@H]([C@H](C(=O)Nc1cc([C@@H](CC(=O)O)C2CC2)ccc1Cl)c1ccc(Cl)cc1)C(F)(F)F [RUNCACIGUAT]
Vd [1]: 1.4 L/kg | Activity [2]: inactive | Activity [3]: Active | Activity [4]: Active | IC50 [5]: 137 nM | IC50 [6]: 39 nM | MEC [7]: 1.8 nM | half-life [8]: 7.5 h | Activity [9]: Active | clearance [10]: 2.67 mL/min/kg | Activity [11]: 5% | bioavailability [12]: 81% | Activity [13]: <=20% | Activity [14]: Dose-Dependent Effect | half-life [15]: 10 h | IC50 [16]: 199 nM | Activity [17]: inactive | Vd [18]: 1.4 L/kg | bioavailability [19]: 48%
